This note sets out measurements from ChEMBL document CHEMBL4014285, “Novel, highly potent systemic glucokinase activators for the treatment of Type 2 Diabetes Mellitus” (Bioorg Med Chem Lett, 2017).

In brackets after ≈: the same amount, converted by molar mass.

The target of data set [1] is T1, Hexokinase-4 (Homo sapiens, UniProt P35557).
T1 sequence (P35557 whole entry): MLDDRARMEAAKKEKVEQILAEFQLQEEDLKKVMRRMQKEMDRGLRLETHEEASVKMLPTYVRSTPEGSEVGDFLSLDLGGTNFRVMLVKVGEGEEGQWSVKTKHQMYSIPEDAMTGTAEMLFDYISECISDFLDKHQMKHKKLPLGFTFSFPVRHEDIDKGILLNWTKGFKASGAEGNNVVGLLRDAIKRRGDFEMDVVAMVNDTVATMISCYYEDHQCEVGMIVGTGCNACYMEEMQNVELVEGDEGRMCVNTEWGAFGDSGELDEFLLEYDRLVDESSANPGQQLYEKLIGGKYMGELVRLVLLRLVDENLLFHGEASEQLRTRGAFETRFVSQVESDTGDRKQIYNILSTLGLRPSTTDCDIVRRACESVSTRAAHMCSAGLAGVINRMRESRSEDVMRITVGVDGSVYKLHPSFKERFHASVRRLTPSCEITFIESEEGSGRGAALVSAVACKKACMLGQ
Description: Activation of recombinant human glucokinase assessed as conversion of D-glucose to D-glucose-6-phosphate in presence of 2.5 mM glucose by G6PDH coupled spectrophotometric assay. In a few lines:
(§1)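 Recombinant human GK; ATP-dependent D-glucose-6-phosphate formation from D-glucose at 2.5 or 10 mM, read by continuous glucose-6-phosphate dehydrogenase coupled spectrophotometry. Activators titrated at 1% DMSO final, DMSO as control. EC50 = concentration giving half of maximal increase in product formation; maximum activity expressed as percent velocity increase vs DMSO at saturating activator. Single titration.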

The target of data set [2] is T1, Hexokinase-4. Description: Activation of recombinant human glucokinase assessed as conversion of D-glucose to D-glucose-6-phosphate in presence of 10 mM glucose by G6PDH coupled spectrophotometric assay. In outline:
as §1

Data set [3] addresses T2, Hexokinase-4 (Rattus norvegicus, UniProt P17712).
T2 sequence (P17712 whole entry): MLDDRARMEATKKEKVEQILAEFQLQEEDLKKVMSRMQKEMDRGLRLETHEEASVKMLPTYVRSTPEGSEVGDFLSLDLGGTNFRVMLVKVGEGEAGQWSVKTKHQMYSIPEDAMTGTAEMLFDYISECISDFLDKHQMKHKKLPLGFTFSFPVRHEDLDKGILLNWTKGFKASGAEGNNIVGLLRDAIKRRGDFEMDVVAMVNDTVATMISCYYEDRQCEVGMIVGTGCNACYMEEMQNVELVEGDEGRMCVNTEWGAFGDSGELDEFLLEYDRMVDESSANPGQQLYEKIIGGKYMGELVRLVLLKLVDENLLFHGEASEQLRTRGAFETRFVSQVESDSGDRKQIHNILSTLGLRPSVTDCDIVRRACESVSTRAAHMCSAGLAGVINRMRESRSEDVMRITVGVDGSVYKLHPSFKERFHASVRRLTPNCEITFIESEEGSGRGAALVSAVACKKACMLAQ
In words: Activation of glucokinase in rat INS-1 cells assessed as increase in D-2-deoxyglucose-6-phosphate level in presence of D-2-deoxyglucose by HILIC LC-MS method. The class given is cell-based. In a few lines: (§2)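 GKACA cell assay in rat INS-1 Clone-13 insulinoma cells or freshly isolated primary rat hepatocytes; intracellular D-2-deoxyglucose-6-phosphate formed from exogenous D-2-deoxyglucose quantified by HILIC LC-MS; EC50 from a single titration.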

The target in data set [4] is T2, Hexokinase-4. Description: Activation of glucokinase in primary rat hepatocytes assessed as increase in D-2-deoxyglucose-6-phosphate level in presence of D-2-deoxyglucose by HILIC LC-MS method. The class given is cell-based. In a few lines:
as §2

A short description of data set [5]: Solubility of the compound at pH 7. The class given is physicochemical. As to conditions: buffer.
Data set [6] in a line: Solubility of the compound at pH 2. The class given is physicochemical. As to conditions: buffer.
A short description of data set [7]: Stability of compound in human liver microsomes assessed as compound remaining at 1 uM measured after 30 mins. The note with it: read-out: Stability. Format: ADME, microsome. In a few lines:
(§3)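 Human or rat liver microsome preparations incubated with compound; percent parent remaining after 30 min.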
A general note: Liver microsomes are a subcellular fraction often used to study metabolism.

Data set [8] is described as follows: Stability of compound in rat liver microsomes assessed as compound remaining at 1 uM measured after 30 mins. The note with it: read-out: Stability. Format: ADME, microsome. In outline: as §3
The nature of data set [9]: Unbound fraction in human plasma. Format: ADME, cell-free. In a few lines: (§4)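 Unbound fraction determined in 100% human or C57BL/6 mouse plasma.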
The nature of data set [10]: Unbound fraction in C57BL/6 mouse plasma. The class given is ADME, cell-free. In outline: as §4
Data set [11] can be described thus: Apparent permeability in pig LLC-PK1 cells. Format: ADME, cell-based, Sus scrofa.
Data set [12] in a line: Apparent permeability in MDCK cells. The note with it: dog. Format: ADME, cell-based, Canis lupus familiaris.
A short description of data set [13]: Clearance in rat. Format: ADME. As to conditions: in vivo.
The nature of data set [14]: Volume of distribution at steady state in rat. Format: ADME. As to conditions: in vivo, read-out: Vdss.
Data set [15] can be described thus: Half life in rat. The note with it: in vivo. Format: ADME.
Data set [16] can be described thus: Mean residence time in rat. Format: ADME. As to conditions: in vivo.
The species named for data set [17] is Rattus norvegicus. In words: Dose normalized AUC in rat. Format: ADME. The note with it: in vivo.
Data set [18] is filed under the species Rattus norvegicus. Description: Dose normalized Cmax in rat. The class given is ADME. As to conditions: in vivo.
Data set [19] in a line: Oral bioavailability in rat. The class given is ADME, organism-based. As to conditions: in vivo.
Data set [20] in a line: Total drug level in HFD-fed C57BL/6 mouse plasma at 0.01 mg/kg, po measured at 4 hrs post dose. Format: ADME, organism-based. In outline: (§5)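 3-week high fat diet-fed C57BL/6 mice given 0.01, 0.03 or 0.10 mg/kg orally; total (bound plus unbound) drug concentration in plasma sampled 4 h after dosing.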
Data set [21] is described as follows: Total drug level in HFD-fed C57BL/6 mouse plasma at 0.03 mg/kg, po measured at 4 hrs post dose. The class given is ADME, organism-based. In outline:
as §5

A short description of data set [22]: Total drug level in HFD-fed C57BL/6 mouse plasma at 0.10 mg/kg, po measured at 4 hrs post dose. Format: ADME, organism-based. As to conditions: 0.1 mg/kg. In a few lines:
as §5

In data set [23] the test system is Plasma. Description: Total drug level in po dosed HFD-fed C57BL/6 mouse plasma measured at 4 hrs post dose. Format: ADME, organism-based. As to conditions: in vivo. In outline: as §5

On to `CN1C(=O)CCC1c1cc2[nH]c(-c3ccccn3)cc2cc1Oc1ccc(S(C)(=O)=O)nc1` (single isomer, unassigned; ent-1), for which the EC50 in data set [1] is 3.7 nM; in [2], 2.4 nM; in data set [3] it was 0.9 nM; in data set [4], 7.5 nM. Also, the figures for the solubility in [5] and in data set [6] were 142 µM (≈ 65.7 µg/mL) and 194 µM (≈ 89.7 µg/mL), respectively. The figures for the remaining at 0.5 h, 1 µM in data set [7] and in data set [8] were 75% and 79%, respectively. Besides, the values for the fraction unbound in [9] and in data set [10] were 0.087 and 0.072, respectively. Also, the Papp in [11] and in data set [12] was 40 ×10⁻⁶ cm/s in each case. This compound showed a clearance in data set [13] of 18 mL/min/kg. Moreover, the Vd in [14] is 3.05 L/kg. In [15], this compound had a half-life of 2.8 h. In [16], this compound displayed an MRT of 2.85 h. In addition, in data set [17], the AUC/dose amounted to 0.59 µM·kg·h/mg. The compound also registered a Cmax/dose in data set [18] of 0.235 µM·kg/mg. For the same compound, the bioavailability in data set [19] worked out at 30%. Also, the concentration at 4 h is 3.8 nM in data set [20], 12 nM in data set [21] and 18 nM in data set [22]. For the same compound, in data set [23], the Drug uptake entry is recorded as “Dose-dependent effect”.

In general, EC50 refers to the concentration at which the effect is half-maximal. What is called solubility is the concentration that dissolves in the medium under given conditions. A low value points to little dissolved substance. A word on the fraction unbound: it is free concentration divided by total concentration. High values mean weak binding, low ones extensive binding. For orientation: Papp means a coefficient for how fast a substance crosses the barrier. The term clearance denotes a measure of how efficiently the substance is removed, as volume per time. A low value points to inefficient removal. By half-life is commonly meant the time needed for the level to fall by half in the phase considered. What is called MRT is the average time that molecules of a dose stay in the body. What is called bioavailability is the share of a dose that reaches the circulation, judged against a reference dose that is usually intravenous.
